Laboratory results reported in ChEMBL document CHEMBL1122545, “N2-(4-Substituted-2,6-dichlorophenyl)-N1,N1-dimethylformamidines as antihypertensive and diuretic agents” (J Med Chem, 1984).

Assays:
[1] = Diuretic activity was determined expressed as volume of urine excreted in mL was reported at a dose of 25 mg/Kg; format: ADME; conditions: in vivo
Method in brief: (§1)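 Male SH rats (Okamoto strain), 16 weeks old, dosed orally by gavage with compound dispersed in 3% starch in normal saline at 2 mL/kg. Oral normal saline load, then individual metabolism cages; 0-5 h urine collected, Na+ and K+ measured by flame photometry. Rats redosed at 24 h without the saline load. MABP and HR taken by femoral arterial puncture under local anesthetic 4 h after the second dose.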

[2] = Diuretic activity was determined expressed as Na+(sodium) excreted in milli equivalents was reported for a duration of 5 hours after administration of a dose of 25 mg/Kg; format: ADME, Urine; conditions: in vivo; method in brief: as §1
Rattus norvegicus [3] = assay: Antihypertensive activity determined as heart rate in SH rats, was reported at a dose of 25 mg/Kg; format: functional; method in brief: as §1
Rattus norvegicus [4] = assay: Diuretic activity was determined in SH rats expressed as K(+) (potassium) excreted in milli equivalents was reported for a duration of 5 hours after administration of a dose of 25 mg/Kg; format: ADME, organism-based, Urine; conditions: in vivo; method in brief: as §1
Rattus norvegicus [5] = assay: Antihypertensive activity in SH rats, and mean arterial blood pressure was reported at a dose of 25 mg/Kg; format: functional, Artery; method in brief: as §1
Rattus norvegicus [6] = assay: Diuretic activity was determined in SH rats expressed as K(+) (potassium) excreted in milli equivalents was reported for a duration of 5 hours after administration of a dose of 10 mg/Kg.; format: ADME, organism-based, Urine; conditions: in vivo; method in brief: as §1
Rattus norvegicus [7] = assay: Antihypertensive activity determined as heart rate in SH rats, was reported at a dose of 10 mg/Kg; format: functional; method in brief: as §1
Rattus norvegicus [8] = assay: Diuretic activity was determined in SH rats expressed as K(+) (potassium) excreted in milli equivalents was reported for a duration of 5 hours after administration of a dose of 25 mg/Kg.; format: ADME, organism-based, Urine; conditions: in vivo; method in brief: as §1
[9] = Diuretic activity was determined expressed as Na+(sodium) excreted in milli equivalents was reported for a duration of 5 hours after administration of a dose of 10 mg/Kg; format: ADME, Urine; conditions: in vivo; method in brief: as §1
Rattus norvegicus [10] = assay: Antihypertensive activity in SH rats, and mean arterial blood pressure was reported at a dose of 10 mg/Kg; format: functional, Artery; method in brief: as §1
[11] = Diuretic activity was determined expressed as volume of urine excreted in mL was reported at a dose of 10 mg/Kg; format: ADME; conditions: in vivo; method in brief: as §1

Diuretic activity [1] | Diuretic activity [2] | Diuretic activity (Rattus norvegicus [4]) | Diuretic activity (Rattus norvegicus [6]) | Diuretic activity (Rattus norvegicus [8]) | Diuretic activity [9] | Diuretic activity [11] | SMILES | HR (Rattus norvegicus [3]) | MABP (Rattus norvegicus [5]) | HR (Rattus norvegicus [7]) | MABP (Rattus norvegicus [10])
25.5 mL | 2.59 m equiv | 0.6 m equiv | – | – | – | – | Cc1cc(N(C)C)ccc1CNc1cc(Cl)c(/N=C/N(C)C)c(Cl)c1 | 270 beats min-1 | 138 mmHg | – | –
22.5 mL | 2.16 m equiv | – | 0.48 m equiv | 0.75 m equiv | 1.29 m equiv | 14.8 mL | COc1cc(N(C)C)ccc1CNc1cc(Cl)c(/N=C/N(C)C)c(Cl)c1 | 270 beats min-1 | 114 mmHg | 450 beats min-1 | 132 mmHg
